In one data set the target is T1, NorA efflux pump (Staphylococcus aureus, UniProt P0A0J7).
T1 sequence (P0A0J7 1-388): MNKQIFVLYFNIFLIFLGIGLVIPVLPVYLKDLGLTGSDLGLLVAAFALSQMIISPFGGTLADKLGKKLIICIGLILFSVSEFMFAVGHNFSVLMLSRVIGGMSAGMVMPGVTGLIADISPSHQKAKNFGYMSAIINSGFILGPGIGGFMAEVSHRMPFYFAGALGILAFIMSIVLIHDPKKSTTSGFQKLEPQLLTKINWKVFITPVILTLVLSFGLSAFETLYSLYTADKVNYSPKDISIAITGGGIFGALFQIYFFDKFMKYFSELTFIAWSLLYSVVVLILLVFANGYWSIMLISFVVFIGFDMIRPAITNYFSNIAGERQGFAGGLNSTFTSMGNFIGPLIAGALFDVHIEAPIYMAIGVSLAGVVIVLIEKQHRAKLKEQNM
Description: Efflux pump inhibition. As to conditions: read-out: inhibition of NorA activity, lower than for 3 or 4. It is filed as cell-based. The method, boiled down:
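S. aureus 1199B knocked back to OD600 0.550, then loaded with ethidium bromide (10 μg mL−1) plus 100 μM CCCP in MHII at OD600 1.000 for 20 min at room temperature. Spun, held on ice, warmed 5 min, adjusted to OD600 0.800. Added to wells containing test compound, CCCP or reserpine. Fluorescence read at ex 530/em 600 nm every minute for 20 min. Three runs, SD.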

Data set [1] deals with HEK-293, HeLa and Cos-7 cells. Kind of data set: Mammalian cell cytotoxicity. As to conditions: 1/2 MIC; 24 hours; XTT. It is filed as cell-based. The method, boiled down: (§1)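 HEK-293, HeLa and Cos-7 cells kept in DMEM with 10% FBS and 1% penicillin–streptomycin. Seeded at 3 × 10^4 cells per well and grown 24 h to 80–90% confluence. […] XTT assay: absorbance at 450 nm, 690 nm background. Percent survival versus untreated cells, three replicates, mean ± SD.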
A general note: Formazan colour is commonly taken as a measure of viable cells.

The test system of another data set is human hepatocytes. Kind of data set: Human hepatocyte cell viability. It is filed as cell-based. As to conditions: 72 h, read-out: EC50 against human hepatocytes. The gist of the method:
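Human hepatocytes treated with 1–100 μM test compound, or CCCP as control, for 72 h. Survival then determined.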

For data set [2], the system named is tet^R E. coli. Description: Combination. It counts as cell-based, Escherichia coli. The conditions noted are these: for Fold enhancement: tetracycline, amphiphile 20 μM, Tet^R E. coli.
Another data set concerns E. faecalis (VanA). Kind of data set: MIC screening. It counts as cell-based, Enterococcus faecalis. The gist of the method:
(§2)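 Broth microdilution. Overnight cultures knocked back to OD600 0.100 and grown at 37 °C to OD600 0.500. Final inoculum 4 × 10^5 CFU mL−1 in cation-adjusted MHII; S. pneumoniae in CA-MHB with 5% LHB; tetR E. coli in LB with 100 μg mL−1 ampicillin. Final DMSO 0.5% v/v. Incubated 18–20 h at 37 °C, then OD600 read. MIC is ≥90% inhibition versus untreated cells. Triplicate wells, repeated on two further plates.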

The next data set relates to E. faecalis (control). Kind of data set: MIC screening. It counts as cell-based, Enterococcus faecalis. The method, boiled down:
as §2

The test system of a further data set is E. aerogenes (R:Cep). Description: MIC screening. It counts as cell-based, Enterobacter aerogenes. The conditions noted are these: Klebsiella aerogenes. The gist of the method: as §2
A further data set concerns P. aeruginosa (R:Mero). Kind of data set: MIC screening. It counts as cell-based. The conditions noted are these: Pseudomonas aeruginosa. The method, boiled down: as §2
For another data set, the system named is E. coli (Tol-). Kind of data set: MIC screening. It is filed as cell-based. The conditions noted are these: Escherichia coli. The method, boiled down:
as §2

A further data set has as its system E. coli (WT). Kind of data set: MIC screening. The conditions noted are these: Escherichia coli. It is filed as cell-based. The method, boiled down:
as §2

The subject of data set [3] is S. aureus 1199B. Description: MIC against NorA expressing S. aureus 1199B. As to conditions: Staphylococcus aureus. It counts as cell-based. The method, boiled down: as §2
Data set [4] relates to tet^R E. coli. Kind of data set: MIC against efflux pump expressing tet^R E. coli. It is filed as cell-based. The conditions noted are these: Escherichia coli. The method, boiled down: as §2
A short description of data set [5]: Solubility in combination assay. As to conditions: combination assay medium.
Another data set relates to MRSA (USA 300). Description: MIC screening. As to conditions: Staphylococcus aureus, MRSA|USA300. It counts as cell-based. The gist of the method: as §2
The next data set deals with MRSA (USA100). Kind of data set: MIC screening. As to conditions: Staphylococcus aureus. It counts as cell-based. The method, boiled down:
as §2

In another data set the test system is S. aureus (control). Description: MIC screening. It is filed as cell-based. The conditions noted are these: Staphylococcus aureus. The method, boiled down:
as §2

The next data set concerns MRSA. Kind of data set: MIC against MRSA as stated in text. It counts as cell-based. As to conditions: Staphylococcus aureus. The method, boiled down:
as §2

The test system of a further data set is S. pneumoniae (control). Description: MIC screening. It counts as cell-based. As to conditions: Streptococcus pneumoniae. The method, boiled down:
as §2

Another data set has as its system MRSA (control). Kind of data set: MIC screening. It is filed as cell-based. The conditions noted are these: Staphylococcus aureus. The gist of the method: as §2
The test system of data set [6] is tet^R E. coli. Description: Resistance development by sequential culturing. It counts as cell-based, Escherichia coli. The conditions noted are these: 15 days. The gist of the method: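 Serial passage of tetR E. coli in LB over 15 days, with minocycline as comparator. […] Each day, cells from the second-highest concentration that allowed growth were diluted 1:100 into fresh media at 0.25–4× MIC. Cultures growing above the MIC were passaged on antibiotic-free LB agar and the MIC was redetermined. Mean of three trials.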

The subject of data set [7] is tet^R E. coli. Kind of data set: Membrane permeability using propidium iodide and FDA. It counts as cell-based, Escherichia coli. The gist of the method:
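tetR E. coli grown overnight with 100 μg mL−1 ampicillin (37 °C, 200 RPM) and knocked back to OD600 0.550. Treated 30 min at half-MIC; Triton X-100 and DMSO controls; DMSO 0.5%. Washed (3000 × g, 5 min) into PBS, then stained with propidium iodide (30 μM) and fluorescein diacetate (60 μM) for 30 min at 37 °C. Washed again and imaged by confocal microscopy.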

The test system of data set [8] is S. aureus 1199B. Kind of data set: Membrane permeability using propidium iodide. It counts as cell-based, Staphylococcus aureus. As to conditions: 0.1% (1.6 mM).
In a further data set the test system is Cos-7 cells. Kind of data set: Mammalian cell cytotoxicity. It counts as cell-based, simian. As to conditions: 1/2 MIC; 24 hours; XTT. The method, boiled down:
as §1

A further data set deals with HEK-293 cells. Kind of data set: Mammalian cell cytotoxicity. As to conditions: 1/2 MIC (4: 1 μM; colistin 0.125 μM); 24 hours; XTT. It counts as cell-based, human.
Data set [9] relates to tet^R E. coli. Description: Potassium transport. It is filed as cell-based, Escherichia coli. As to conditions: 30 μM. The method, boiled down:
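tetR E. coli pelleted at 2000 × g, resuspended in PBS and adjusted to OD 1.300. Stirred suspension monitored with a K+-selective electrode. Multiple test compound concentrations; mV recorded every 30 s for 15 min. [K+] calculated from a calibration curve. Total potassium pool from cells heated at 100 °C for 30 min, set as 100%. Three trials, SD.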

[10] abbreviates: amphiphile at 1/2 MIC, tet^R E. coli.

≈ marks a conversion by molar mass, not a printed value.

As to `N#CC(C#N)=NNc1cccc(Cl)c1` [CCCP, carbonyl cyanide 3-chlorophenylhydrazone], at NorA efflux pump, the inhibition (as a rule, how much of the control response was suppressed) at 4 µM was around 30%. For the same compound, the cytotoxicity result in data set [1] is “cytotoxic”. The EC50 (commonly the concentration that produces a half-maximal response) in the data set on human hepatocytes was 5 µM. Moreover, in the data set with tet^R E. coli [2] (setting [10]), the “FIC index with tetracycline” value was 0.75 and the “increase (recovery) in activity of tetracycline” value is 4 fold.

Turning to `CCCCCCCCCC(=O)N[C@@H](Cc1c[nH]c2ccccc12)C(=O)N[C@H](CC(N)=O)C(=O)N[C@@H](CC(=O)O)C(=O)N[C@@H]1C(=O)NCC(=O)N[C@@H](CCCN)C(=O)N[C@@H](CC(=O)O)C(=O)N[C@H](C)C(=O)N[C@@H](CC(=O)O)C(=O)NCC(=O)N[C@H](CO)C(=O)N[C@@H]([C@H](C)CC(=O)O)C(=O)N[C@@H](CC(=O)c2ccccc2N)C(=O)O[C@@H]1C` [Daptomycin, daptomycin], the minimum inhibitory concentration (MIC) in the data set with E. faecalis (VanA) and against E. faecalis (control) was 2.5 µM (≈ 4.05 µg/mL) in each case.

Take `C[C@@H](O)[C@H]1C(=O)N2C(C(=O)O)=C(S[C@@H]3CN[C@H](C(=O)N(C)C)C3)[C@H](C)[C@H]12` [Meropenem, meropenem]: the minimum inhibitory concentration (MIC) (usually the least concentration at which growth counts as inhibited) against E. aerogenes (R:Cep) is below 0.33 µM; in the data set on P. aeruginosa (R:Mero), above 166 µM; against E. coli (Tol-) it was below 0.33 µM; against E. coli (WT), below 0.33 µM.

As for `CCn1cc(C(=O)O)c(=O)c2cc(F)c(N3CCNCC3)cc21` [Norfloxacin, norfloxacin], in the data set on S. aureus 1199B [3], the minimum inhibitory concentration (MIC) amounted to 64 µM (≈ 20.4 µg/mL).

For `COC(=O)[C@H]1[C@H]2C[C@@H]3c4[nH]c5cc(OC)ccc5c4CCN3C[C@H]2C[C@@H](OC(=O)c2cc(OC)c(OC)c(OC)c2)[C@@H]1OC` [Reserpine, reserpine], on NorA efflux pump, the inhibition at 4 µM is around 30%.

As to `CN(C)[C@@H]1C(O)=C(C(N)=O)C(=O)[C@@]2(O)C(O)=C3C(=O)c4c(O)cccc4[C@@](C)(O)[C@H]3C[C@@H]12` [Tetracycline, tetracycline], the MIC in the data set with tet^R E. coli [4] stood at 900 ± 50 µM (≈ 400 µg/mL).

Regarding `CC(C)[C@@H]1NC(=O)[C@H](C)OC(=O)[C@@H](C(C)C)NC(=O)[C@@H](C(C)C)OC(=O)[C@H](C(C)C)NC(=O)[C@H](C)OC(=O)[C@@H](C(C)C)NC(=O)[C@@H](C(C)C)OC(=O)[C@H](C(C)C)NC(=O)[C@H](C)OC(=O)[C@@H](C(C)C)NC(=O)[C@@H](C(C)C)OC1=O` [Valinomycin, valinomycin], in the data set on tet^R E. coli [2], the Fold enhancement turned out to be 2 fold. Moreover, the solubility entry in data set [5] was “insoluble at >20 μM”.

As to `CN[C@H](CC(C)C)C(=O)N[C@H]1C(=O)N[C@@H](CC(N)=O)C(=O)N[C@H]2C(=O)N[C@H]3C(=O)N[C@H](C(=O)N[C@H](C(=O)O)c4cc(O)cc(O)c4-c4cc3ccc4O)[C@H](O)c3ccc(c(Cl)c3)Oc3cc2cc(c3O[C@@H]2O[C@H](CO)[C@@H](O)[C@H](O)[C@H]2O[C@H]2C[C@](C)(N)[C@H](O)[C@H](C)O2)Oc2ccc(cc2Cl)[C@H]1O` [Vancomycin, vancomycin], the MIC in the data set on MRSA (USA 300) was 1 µM (≈ 1.45 µg/mL); in the data set on MRSA (USA100), 1 µM (≈ 1.45 µg/mL); in the data set on S. aureus (control), 0.5 µM (≈ 0.725 µg/mL); in the data set with MRSA, 1 to 2 µM (≈ 1.45 to 2.9 µg/mL); against S. pneumoniae (control) it was below 0.1 µM; in the data set on MRSA (control), 1 µM (≈ 1.45 µg/mL).

For the compound `CN(C)c1ccc(O)c2c1C[C@H]1C[C@H]3[C@H](N(C)C)C(O)=C(C(N)=O)C(=O)[C@@]3(O)C(O)=C1C2=O` [minocycline], the “resistance development, increase in MIC” value with tet^R E. coli [6] is on record as 40 fold.

As for Triton X-100, the “membrane permeability (propidium iodide)” value in the data set with tet^R E. coli [7] (0.1% (1.6 mM)) and in the data set on S. aureus 1199B [8] was “increases membrane permeability” in each case. Besides, in the data set with tet^R E. coli [2], the Fold enhancement stood at 2 fold.

Turning to colistin, the “concentration that increases membrane permeability (propidium iodide)” value in the data set on tet^R E. coli [7] is at least 2000 nM. Moreover, the “survival of Cos-7” value in the data set on Cos-7 cells is listed as “non-cytotoxic”. Further, the “survival of HEK-293” value in the data set on HEK-293 cells is on record as “about 60%”.

Take gramicidin-D: the “K+ release, percent of total potassium pool” value in the data set on tet^R E. coli [9] was 50–60%. For the same compound, the Fold enhancement in the data set on tet^R E. coli [2] is 1 fold. Also, the solubility entry in data set [5] is recorded as “insoluble at >20 μM”.

Values taken from PMC9059958 (RSC Advances, 2019).
